Our source for the inhibition, IC50 and Ki values is ChEMBL document CHEMBL3352649, “2,2'-Dihydroxybenzophenones and their carbonyl N-analogues as inhibitor scaffolds for MDR-involved human glutathione transferase isoenzyme A1-1” (Bioorg Med Chem, 2014).

In general, inhibition refers to the relative decrease from the control value, in per cent. For orientation: IC50 means the concentration at which inhibition is half-maximal. A word on the Ki: it is a measure of affinity in units of concentration, obtained from inhibition or displacement.

The target of test [1] is T1, Glutathione S-transferase A1 (Homo sapiens) (UniProt P08263).
T1 sequence (whole entry): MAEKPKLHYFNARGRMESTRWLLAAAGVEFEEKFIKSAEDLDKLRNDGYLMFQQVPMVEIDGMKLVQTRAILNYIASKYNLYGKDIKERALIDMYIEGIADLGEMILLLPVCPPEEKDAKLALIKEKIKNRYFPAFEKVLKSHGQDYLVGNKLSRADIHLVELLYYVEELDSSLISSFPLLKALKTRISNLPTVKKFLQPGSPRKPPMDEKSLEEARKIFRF
The experiment in a line: Inhibition of human GSTA1 activity assessed as conjugation between CDNB and GSH at 25 uM. A digest of the protocol: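 1 mL of 100 mM potassium phosphate pH 6.5, 0.75 µmol GSH, 25 nmol compound (from 5 mM DMSO stock), enzyme; 1 min at 25 °C, then 0.3 µmol CDNB. Read at 340 nm. Remaining activity is relative to a 5 µL DMSO replacement, mean of three assays.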

The target in test [2] is T2, Glutathione S-transferase A1 (Homo sapiens, UniProt P08263).
T2 sequence (P08263 whole entry): T1 sequence (whole entry)
The experiment in a line: Inhibition of human GSTA1 activity assessed as conjugation between CDNB and GSH.

In test [3] the target is T2, Glutathione S-transferase A1. As to the kind of experiment: Mixed-type inhibition of human GSTA1 activity by double reciprocal Lineweaver-Burk graph.

SMILES strings stand for the structures.

Regarding `O=C(c1ccccc1O)c1cc(Br)ccc1O`, the inhibition in test [1] was found to be 87.7%. Further, the IC50 in test [2] was determined as 0.24 µM. For the same compound, the inhibition constant (Ki) in test [3] was found to be 0.36 µM.

Regarding `O=C(c1ccccc1O)c1ccccc1O`, in test [1], the inhibition was 0%.
